The target of series [1] is T1, 5-hydroxytryptamine receptor 2C (Homo sapiens) (UniProt P28335).
T1 sequence (whole entry): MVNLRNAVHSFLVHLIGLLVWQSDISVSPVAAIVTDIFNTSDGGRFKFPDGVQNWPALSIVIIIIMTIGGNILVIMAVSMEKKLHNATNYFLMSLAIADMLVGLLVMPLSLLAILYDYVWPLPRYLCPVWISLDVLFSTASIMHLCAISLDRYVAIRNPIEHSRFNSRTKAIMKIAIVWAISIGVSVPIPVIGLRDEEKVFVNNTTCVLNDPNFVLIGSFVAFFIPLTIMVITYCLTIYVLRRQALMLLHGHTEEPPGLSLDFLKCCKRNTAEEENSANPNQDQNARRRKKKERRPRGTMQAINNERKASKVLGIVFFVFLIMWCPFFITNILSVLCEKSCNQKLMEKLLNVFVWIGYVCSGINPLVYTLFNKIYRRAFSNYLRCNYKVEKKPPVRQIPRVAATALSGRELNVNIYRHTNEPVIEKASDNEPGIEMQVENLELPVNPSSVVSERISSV
The experiment in a line: Displacement of [3H]mesulergine from human recombinant 5HT2C serotonin receptor at 10^-6M incubated for 120 mins by scintillation counter method relative to control. (Loss of bound radioactivity is the signal in a displacement assay; it reports binding, not function.)

In another series the target is Cytochrome P450 3A4 (Homo sapiens, UniProt P08684). Description: Inhibition of human recombinant CYP3A4 expressed in Escherichia coli at […] using luciferin PFBE as substrate preincubated for 5 mins followed by NADPH addition measured after 30 mins by P450-Glo luminescence assay. In kind it is ADME. To be noted: recombinant enzyme, 0.5 h.
Sequence of Cytochrome P450 3A4 (P08684 whole entry): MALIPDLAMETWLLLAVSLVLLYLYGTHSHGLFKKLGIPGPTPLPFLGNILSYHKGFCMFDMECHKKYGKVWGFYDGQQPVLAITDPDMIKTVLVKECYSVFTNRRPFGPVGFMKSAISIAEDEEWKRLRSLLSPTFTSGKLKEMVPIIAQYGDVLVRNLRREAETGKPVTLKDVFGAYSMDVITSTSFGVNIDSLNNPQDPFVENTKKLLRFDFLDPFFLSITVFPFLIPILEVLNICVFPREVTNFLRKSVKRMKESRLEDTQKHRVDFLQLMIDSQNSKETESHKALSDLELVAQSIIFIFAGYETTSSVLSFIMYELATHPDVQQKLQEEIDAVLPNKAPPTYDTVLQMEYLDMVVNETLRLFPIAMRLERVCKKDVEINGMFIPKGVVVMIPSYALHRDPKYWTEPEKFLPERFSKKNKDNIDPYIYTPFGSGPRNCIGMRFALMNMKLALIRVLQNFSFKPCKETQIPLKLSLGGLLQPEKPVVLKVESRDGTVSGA
Series [2] concerns the target Histamine H1 receptor (Homo sapiens) (UniProt P35367). Description: Agonist activity at human recombinant H1 histamine receptor at 10^-5 M relative to control.
A short description of the next series: in vitro. Conditions: rat, microsomes; call rule not given here.
For series [3], the target named is Histamine H1 receptor (Homo sapiens) (UniProt P35367). The experiment in a line: Antagonist activity at human recombinant H1 histamine receptor at 10^-5 M relative to control. More on the design: scale not given: the % may be the effect or the level left.
Sequence of Histamine H1 receptor (Homo sapiens) (P35367 whole entry): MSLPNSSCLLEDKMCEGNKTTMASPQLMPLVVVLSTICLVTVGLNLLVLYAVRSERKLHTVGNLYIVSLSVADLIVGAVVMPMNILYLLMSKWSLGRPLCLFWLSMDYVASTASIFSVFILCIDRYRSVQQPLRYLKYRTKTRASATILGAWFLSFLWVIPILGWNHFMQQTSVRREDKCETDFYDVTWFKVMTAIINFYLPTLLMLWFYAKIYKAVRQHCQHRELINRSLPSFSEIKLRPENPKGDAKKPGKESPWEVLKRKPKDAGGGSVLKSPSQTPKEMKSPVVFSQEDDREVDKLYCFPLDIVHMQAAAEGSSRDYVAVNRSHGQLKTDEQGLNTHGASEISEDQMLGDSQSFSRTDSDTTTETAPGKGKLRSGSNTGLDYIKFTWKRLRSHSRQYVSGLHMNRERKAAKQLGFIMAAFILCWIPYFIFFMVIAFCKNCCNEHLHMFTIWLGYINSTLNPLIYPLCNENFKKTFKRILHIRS
For series [4], the target named is T2, Alpha-1A adrenergic receptor (Rattus norvegicus) (UniProt P43140).
T2 sequence (whole entry): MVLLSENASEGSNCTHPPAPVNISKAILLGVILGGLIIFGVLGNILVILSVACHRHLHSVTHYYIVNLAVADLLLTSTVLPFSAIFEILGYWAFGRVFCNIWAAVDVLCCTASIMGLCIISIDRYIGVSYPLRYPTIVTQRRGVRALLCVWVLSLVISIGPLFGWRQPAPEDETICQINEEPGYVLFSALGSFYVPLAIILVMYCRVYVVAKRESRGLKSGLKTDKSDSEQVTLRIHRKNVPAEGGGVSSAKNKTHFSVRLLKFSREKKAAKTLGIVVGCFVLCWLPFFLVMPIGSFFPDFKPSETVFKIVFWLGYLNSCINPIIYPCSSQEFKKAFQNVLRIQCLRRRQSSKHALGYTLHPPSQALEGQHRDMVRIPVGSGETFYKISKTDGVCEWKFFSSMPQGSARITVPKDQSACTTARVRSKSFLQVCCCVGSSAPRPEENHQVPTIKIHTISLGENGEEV
The experiment in a line: Displacement of [3H] prazosin from rat alpha 1A adrenergic receptor at 10^-6 M measured after 60 mins by scintillation counter method relative to control.

Series [5] deals with Histamine H1 receptor (Homo sapiens) (UniProt P35367). Description: Displacement of [3H] pyrilamine from human recombinant H1 histamine receptor at 10^-6 M measured after 60 mins by scintillation counting method relative to control.
Series [6] is described as follows: Mutagenicity in Salmonella typhimurium TA100 at up to 10 uM measured after 90 mins by Ames test. It is filed as toxicity. Conditions: salmonella enterica subsp. enterica serovar typhimurium. An outline of the steps: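 Ames microplate fluctuation with S. typhimurium TA100; bacteria exposed to 1 and 10 μM compound 90 min at 37°C in limited-histidine medium, then distributed into histidine-free indicator medium, 72 h at 37°C. Revertant growth scored by colour change (absorbance 420 nm); NQNO 0.5 μM positive control; alert at ≥2.0-fold over baseline and binomial B ≥0.99.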
For orientation: In the Ames test, an excess of revertant colonies over the control signals mutagenicity.

A short description of series [7]: Solubility of compound in water. In kind it is physicochemical. To be noted: water; read-out: solubility.
For another series, the target named is Cytochrome P450 2D6 (Homo sapiens, UniProt P10635). Description: Inhibition of human recombinant CYP2D6 expressed in Escherichia coli at 6.4 uM using luciferin ME-EGE as substrate preincubated for 5 mins followed by NADPH addition measured after 45 mins by P450-Glo luminescence assay. In kind it is ADME. To be noted: recombinant enzyme, 0.75 h. A digest of the protocol: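 P450-Glo luminescent assays: enzyme, proluciferin and compound (final 0.01–25 μM) preincubated 5 min, reaction started with NADPH regeneration system; incubated at room temperature 30 min (CYP3A4) or 45 min (CYP2D6).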
Sequence of Cytochrome P450 2D6 (P10635 whole entry): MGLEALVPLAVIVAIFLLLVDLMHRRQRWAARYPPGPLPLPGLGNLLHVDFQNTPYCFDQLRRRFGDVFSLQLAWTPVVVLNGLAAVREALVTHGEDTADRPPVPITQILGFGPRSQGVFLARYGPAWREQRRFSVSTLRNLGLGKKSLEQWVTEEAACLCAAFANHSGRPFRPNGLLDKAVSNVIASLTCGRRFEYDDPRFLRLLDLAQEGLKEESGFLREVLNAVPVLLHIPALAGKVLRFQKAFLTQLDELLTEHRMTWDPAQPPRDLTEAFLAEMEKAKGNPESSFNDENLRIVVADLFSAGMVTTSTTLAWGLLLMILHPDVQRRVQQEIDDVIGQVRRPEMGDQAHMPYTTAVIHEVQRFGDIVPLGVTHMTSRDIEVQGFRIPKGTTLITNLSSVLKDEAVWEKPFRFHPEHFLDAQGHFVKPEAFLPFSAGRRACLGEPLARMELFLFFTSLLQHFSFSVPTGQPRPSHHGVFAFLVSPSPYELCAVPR

For series [8], the target named is 5-hydroxytryptamine receptor 6 (Homo sapiens, UniProt P50406). Description: Antagonist activity at human 5HT6 receptor expressed in HEK293 cells assessed as inhibition of 5-CT induced cAMP production measured after 30 mins by TR-FRET assay. It is filed as functional, cell-based.
Sequence of 5-hydroxytryptamine receptor 6 (P50406 whole entry): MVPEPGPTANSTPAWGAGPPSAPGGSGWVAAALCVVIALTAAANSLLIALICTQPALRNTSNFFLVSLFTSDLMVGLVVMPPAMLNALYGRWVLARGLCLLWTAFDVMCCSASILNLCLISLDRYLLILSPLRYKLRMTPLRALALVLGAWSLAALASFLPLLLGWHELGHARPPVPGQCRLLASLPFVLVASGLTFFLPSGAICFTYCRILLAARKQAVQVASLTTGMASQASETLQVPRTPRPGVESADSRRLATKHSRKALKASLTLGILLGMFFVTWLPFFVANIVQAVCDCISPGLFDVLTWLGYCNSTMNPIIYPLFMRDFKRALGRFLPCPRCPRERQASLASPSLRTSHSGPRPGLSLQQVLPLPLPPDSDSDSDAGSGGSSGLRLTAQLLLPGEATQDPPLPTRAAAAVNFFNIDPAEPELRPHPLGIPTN
The nature of series [9]: Acute oral toxicity in Wistar rat by OECD up and down test guideline method. To be noted: in vivo. A digest of the protocol:
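Female rats given a single oral dose under OECD Test Guideline No. 425 (Acute Oral Toxicity, Up-and-Down Procedure); acute toxicity class assigned.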

The source of these data is ChEMBL document CHEMBL4351001, “2-Aminoimidazole-based antagonists of the 5-HT6 receptor - A new concept in aminergic GPCR ligand design” (Eur J Med Chem, 2019).

Usually inhibition stands for the change of the read-out against control, counted positive when it falls. Usually microsomal CLint stands for a measure of how fast metabolising enzymes remove a compound, apart from limits set by blood flow. What is called solubility is the dissolved amount per volume that the medium holds. What is called Kb is the equilibrium dissociation constant of an antagonist, usually derived from a functional assay. A word on the LD50: it is the dose expected to kill half of the subjects tested.

Turning to `Cc1nc(N)[nH]c1-c1cn(S(=O)(=O)c2cccc3ccccc23)c2ccccc12.Cl`, the inhibition in [1] turned out to be 52.7%; in series [4], 10.7%; in [5], 70.1%. Besides, the INH result on Cytochrome P450 3A4 is on record as “Active”. Besides, the Activity is -1.3% in series [2], 25.7% in series [3] and “Non-Toxic” in series [6]. The microsomal CLint in the series “in vitro” turned out to be 60.3 µL/min/mg. The solubility in [7] fell in the range of 1000 to 10000 µg/mL. Moreover, the “inhibition (INH)” value at Cytochrome P450 2D6 is reported as “Active”. In addition, the Kb in series [8] was 4.8 nM. This compound also had an LD50 in [9] of over 2000 mg/kg.
